# ChEMBL document CHEMBL1138232, “Optimization of naphthalimide-imidazoacridone with potent antitumor activity leading to clinical candidate (HKH40A, RTA 502)” (J Med Chem, 2007)
# Values joined by “and” are separate entries in the source; they are usually repeats but may differ in a detail not shown here. Equal entries are not always repeated.
# How the values were obtained:
# [1] = Antitumor activity against human […] cells after 48 hrs; type: functional
# Outline: (§1)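 Tested in the NCI 60 human tumour cell line screen, with continuous drug exposure for 48 h. Values include LC50 derived from the screen.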
# UACC-62 = assay: Antitumor activity against human UACC62 cells after 48 hrs; type: functional; settings: UACC-62, 48 h
# Outline: (§2)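 NCI 60 human tumour cell line screen; 48 h continuous drug exposure. Compounds tested as tri(methanesulfonate) salts, soluble in water and dilute buffers. Dilute solutions are light-sensitive and adsorb to glass or quartz.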
# HCC 2998 = assay: Antitumor activity against human HCC2998 cells after 48 hrs; type: functional; settings: HCC 2998, 48 h; outline: as §1
# HOP-92 = assay: Antitumor activity against human HOP92 cells after 48 hrs; type: functional; settings: HOP-92, 48 h; outline: as §1
# HCT-116 [2] = assay: Antitumor activity against human HCT116 cells after 48 hrs; type: functional; settings: HCT-116, 48 h; outline: as §1
# HT-29 [3] = assay: Growth inhibition of human HT29 cells after 5 days by MTT assay; type: functional; settings: HT-29, 120 h
# Outline: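 MTT assay after 5 day continuous exposure. GI50, TGI and LC50 calculated from the MTT data. Means ± SD of at least three independent experiments; coefficients of variation 10-20%. Compounds used as tri(methanesulfonate) salts.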
# RPMI-8226 = assay: Antitumor activity against human RPMI-8226 cells after 48 hrs; type: functional; settings: RPMI-8226, 48 h; outline: as §1
# HCT-15 = assay: Antitumor activity against human HCT15 cells after 48 hrs; type: functional; settings: HCT-15, 48 h; outline: as §1
# SK-MEL-2 = assay: Antitumor activity against human SK-MEL-2 cells after 48 hrs; type: functional; settings: SK-MEL-2, 48 h; outline: as §1
# T47D = assay: Antitumor activity against human T47D cells after 48 hrs; type: functional; outline: as §2
# NCI-H226 = assay: Antitumor activity against human NCI-H226 cells after 48 hrs; type: functional; settings: NCI-H226, 48 h; outline: as §1
# KM12 = assay: Antitumor activity against human KM12 cells after 48 hrs; type: functional; settings: KM12, 48 h; outline: as §1
# SF-539 = assay: Antitumor activity against human SF539 cells after 48 hrs; type: functional; settings: SF-539, 48 h; outline: as §1
# [4] = Apparent volume of distribution in NCR nu/nu mouse at 20 mg/kg, iv; type: ADME, organism-based; parameters: dose 20 mg/kg, route intravenous; settings: in vivo
# Outline: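 Single i.v. dose of 20 mg/kg to ncr nu/nu mice and an F344 rat. Plasma concentrations followed over time and fitted by nonlinear regression to give distribution and elimination phases, AUC and apparent volumes of distribution. Detection limit 50 nM.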
# SK-OV-3 = assay: Antitumor activity against human SK-OV-3 cells after 48 hrs; type: functional; settings: SK-OV-3, 48 h; outline: as §1
# K562 = assay: Antitumor activity against human K562 cells after 48 hrs; type: functional; outline: as §1
# HCT-116 [5] = assay: Antitumor activity against human HCT116 cells expressing wild type p53; type: functional; settings: read-out: LC50 (the source's name)
# Outline: (§3)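 Compounds tested as tri(methanesulfonate) salts, soluble in water and dilute buffers. Human tumour cells carrying wild-type or mutated p53 were exposed for 5 days, and viability was read by MTT assay. GI50, TGI and LC50 were calculated from the MTT data. Values are means ± SD of at least three independent experiments, with coefficients of variation of 10–20%.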
# SF-268 = assay: Antitumor activity against human SF268 cells after 48 hrs; type: functional; settings: SF-268, 48 h; outline: as §1
# SW-620 = assay: Antitumor activity against human SW620 cells after 48 hrs; type: functional; settings: SW-620, 48 h; outline: as §2
# IGROV-1 = assay: Antitumor activity against human IGROV1 cells after 48 hrs; type: functional; settings: IGROV-1, 48 h; outline: as §1
# Hs-578T = assay: Antitumor activity against human HS578T cells after 48 hrs; type: functional; outline: as §1
# NCI-H460 = assay: Antitumor activity against human NCI-H460 cells after 48 hrs; type: functional; settings: NCI-H460, 48 h; outline: as §1
# TK-10 = assay: Antitumor activity against human TK10 cells after 48 hrs; type: functional; settings: TK-10, 48 h; outline: as §2
# NCI-H522 = assay: Antitumor activity against human NCI-H522 cells after 48 hrs; type: functional; settings: NCI-H522, 48 h; outline: as §1
# NCI-H23 = assay: Antitumor activity against human NCI-H23 cells after 48 hrs; type: functional; settings: NCI-H23, 48 h; outline: as §1
# MDA-MB-435 = assay: Antitumor activity against human MDA-MB-435 cells after 48 hrs; type: functional; settings: MDA-MB-435, 48 h; outline: as §1
# NCI = assay: Antitumor activity against human NCI/ADR-RES cells after 48 hrs; type: functional; outline: as §1
# OVCAR-5 = assay: Antitumor activity against human OVCAR5 cells after 48 hrs; type: functional; settings: OVCAR-5, 48 h; outline: as §1
# SNB-75 = assay: Antitumor activity against human SNB75 cells after 48 hrs; type: functional; settings: SNB-75, 48 h; outline: as §2
# RKO = assay: Antitumor activity against human RKO cells expressing wild type p53; type: functional; settings: read-out: LC50 (the source's name); outline: as §3
# SR = assay: Antitumor activity against human SR cells after 48 hrs; type: functional; outline: as §2
# [6] = Antitumor activity against human HL60 (TB) cells after 48 hrs; type: functional, HL-60(TB); settings: HL-60, 48 h; outline: as §1
# HT-29 [7] = assay: Antitumor activity against human HT29 cells after 48 hrs; type: functional; settings: HT-29, 48 h; outline: as §1
# [8] = read-out: Log LC50 (the source's name) (converted)
compound,measurement,setting,value
COc1ccc2c(c1)c(=O)c1c(NCCCN3CCN(CCCN4C(=O)c5cccc6cc([N+](=O)[O-])cc(c56)C4=O)CC3)ccc3ncn2c31.CS(=O)(=O)O,GI50,[1],4.79 nM
same,CC50,[1]; [8],> 1000 nM
same,TGI,[1]; read-out: Log TGI (converted),> 1000 nM
same,GI50,UACC-62,3.31 nM
same,CC50,UACC-62; [8],> 1000 nM
same,TGI,UACC-62; read-out: Log TGI (converted),55 nM
same,GI50,HCC 2998,11.5 nM
same,CC50,HCC 2998; [8],> 1000 nM
same,TGI,HCC 2998; read-out: Log TGI (converted),> 1000 nM
same,GI50,HOP-92,5.13 nM
same,CC50,HOP-92; [8],> 1000 nM
same,TGI,HOP-92; read-out: Log TGI (converted),63.1 nM
same,GI50,HCT-116 [2],0.407 nM
same,CC50,HCT-116 [2]; [8],214 nM
same,TGI,HCT-116 [2]; read-out: Log TGI (converted),15.1 nM
same,GI50,HT-29 [3],1 nM
same,CC50,HT-29 [3]; read-out: LC50 (the source's name),80 nM
same,GI50,RPMI-8226,4.07 nM
same,CC50,RPMI-8226; [8],> 1000 nM
same,TGI,RPMI-8226; read-out: Log TGI (converted),> 1000 nM
same,GI50,HCT-15,3.09 nM
same,CC50,HCT-15; [8],> 1000 nM
same,TGI,HCT-15; read-out: Log TGI (converted),> 1000 nM
same,GI50,SK-MEL-2,27.5 nM
same,CC50,SK-MEL-2; [8],> 1000 nM
same,TGI,SK-MEL-2; read-out: Log TGI (converted),> 1000 nM
same,GI50,T47D,8.71 nM
same,CC50,T47D; [8],> 1000 nM
same,TGI,T47D; read-out: Log TGI (converted),> 1000 nM
same,GI50,NCI-H226,1.32 nM
same,CC50,NCI-H226; [8],> 1000 nM
same,TGI,NCI-H226; read-out: Log TGI (converted),32.4 nM
same,GI50,KM12,4.37 nM
same,CC50,KM12; [8],> 1000 nM
same,TGI,KM12; read-out: Log TGI (converted),537 nM
same,GI50,SF-539,2.75 nM
same,CC50,SF-539; [8],> 1000 nM
same,TGI,SF-539; read-out: Log TGI (converted),25.1 nM
same,Vd,[4],57 L/kg
same,GI50,SK-OV-3,151 nM
same,CC50,SK-OV-3; [8],> 1000 nM
same,TGI,SK-OV-3; read-out: Log TGI (converted),> 1000 nM
same,GI50,"K562; Homo sapiens, K562, 48 h",1.74 nM
same,TGI,K562; read-out: Log TGI (converted),186 nM and > 1000 nM
same,CC50,HCT-116 [5],30 nM
same,GI50,SF-268,10.2 nM
same,CC50,SF-268; [8],> 1000 nM
same,TGI,SF-268; read-out: Log TGI (converted),> 1000 nM
same,GI50,SW-620,0.676 nM
same,CC50,SW-620; [8],> 1000 nM
same,TGI,SW-620; read-out: Log TGI (converted),> 1000 nM
same,GI50,IGROV-1,3.39 nM
same,CC50,IGROV-1; [8],> 1000 nM
same,TGI,IGROV-1; read-out: Log TGI (converted),51.3 nM
same,GI50,Hs-578T,14.8 nM
same,CC50,Hs-578T; [8],> 1000 nM
same,TGI,Hs-578T; read-out: Log TGI (converted),> 1000 nM
same,GI50,NCI-H460,2.57 nM
same,CC50,NCI-H460; [8],> 1000 nM
same,TGI,NCI-H460; read-out: Log TGI (converted),> 1000 nM
same,GI50,TK-10,13.5 nM
same,CC50,TK-10; [8],> 1000 nM
same,TGI,TK-10; read-out: Log TGI (converted),> 1000 nM
same,GI50,NCI-H522,4.17 nM
same,CC50,NCI-H522; [8],> 1000 nM
same,TGI,NCI-H522; read-out: Log TGI (converted),151 nM
same,GI50,NCI-H23,20.4 nM
same,CC50,NCI-H23; [8],> 1000 nM
same,TGI,NCI-H23; read-out: Log TGI (converted),> 1000 nM
same,GI50,MDA-MB-435,7.41 nM
same,CC50,MDA-MB-435; [8],> 1000 nM
same,TGI,MDA-MB-435; read-out: Log TGI (converted),> 1000 nM
same,GI50,NCI,24 nM
same,CC50,NCI; [8],> 1000 nM
same,TGI,NCI; read-out: Log TGI (converted),> 1000 nM
same,GI50,OVCAR-5,339 nM
same,CC50,OVCAR-5; [8],> 1000 nM
same,TGI,OVCAR-5; read-out: Log TGI (converted),> 1000 nM
same,GI50,SNB-75,6.76 nM
same,CC50,SNB-75; [8],> 1000 nM
same,TGI,SNB-75; read-out: Log TGI (converted),214 nM
same,CC50,RKO,25 nM
same,GI50,SR,< 0.1 nM
same,CC50,SR; [8],17 nM
same,TGI,SR; read-out: Log TGI (converted),< 0.1 nM
same,GI50,[6],0.159 nM
same,CC50,[6]; [8],> 1000 nM
same,GI50,HT-29 [7],2.75 nM
same,CC50,HT-29 [7]; [8],> 1000 nM
same,TGI,HT-29 [7]; read-out: Log TGI (converted),295 nM
